Data from ChEMBL document CHEMBL1136442, “New anti-malarial peroxides with in vivo potency derived from spongean metabolites” (Bioorg Med Chem Lett, 2003).

Key:
[1] = test system: Mus musculus; test: In vivo anti-malarial activity against Plasmodium berghei
[2] = test system: KB 3-1; test: In vitro antimalarial activity against KB 3-1; format: functional, cell-based; conditions: Homo sapiens
How it was run: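 Cytotoxicity was measured by colorimetric MTT assay, with mitomycin C as positive control.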

[3] = Selectivity index was determined; format: functional
[4] = test system: Mus musculus; test: Survival days of the treated animal to that of control animal at a dose of 10 mg/kg; format: functional
[5] = test system: Plasmodium falciparum; test: In vitro anti-malarial activity against Plasmodium falciparum; format: functional, organism-based
How it was run: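 FCR3 strain (cycloguanil-resistant, Gambia) was sorbitol-synchronized and plated at ring stage (0.55% parasitemia, 2% hematocrit). Compound was added from DMSO stock diluted in complete medium (1% DMSO final). After 48 h at 37 °C, proliferation was scored on Giemsa smears, 10,000 erythrocytes per film, in triplicate. Quinine was the reference.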

[6] = organism: Mus musculus; test: In vitro anti-malarial activity in mice (Mus musculus) serum after 24 hr; format: functional, organism-based

Q: Which results are given for `CCCCCC1(OC)CCC(CC(=O)N(C)C)OO1` (centres undefined)?
A: ED50 [1]: 13 mg/kg; IC50 [2]: 4000 nM; Selectivity index [3]: 13; T/C [4]: 95; IC50 [5]: 310 nM

Q: With `CCCCCC1(OC)CCC(CC(=O)O)OO1` (centres undefined) as the molecule, how does the IC50 [6] read?
A: The IC50 was over 1200 nM.

Q: With `CCCCCC1(OC)CCC(CC(=O)N(CC)CC)OO1` (centres undefined) as the molecule, how does the ED50 [1] read?
A: Its ED50 is 20 mg/kg.

Q: What about the IC50 [2] of the same molecule?
A: Its IC50 is 13000 nM.

Q: And the Selectivity index [3]?
A: Its Selectivity index is 27.

Q: And the T/C [4]?
A: The T/C was 118.

Q: And the IC50 [5]?
A: The IC50 was 490 nM.

Q: For `CCCCCC1(OC)CCC(CC(=O)NC)OO1` (centres undefined), which IC50 [2] is on record?
A: The IC50 was 5200 nM.

Q: And the Selectivity index [3]?
A: The Selectivity index was 10.

Q: What about the T/C [4] of the same molecule?
A: Its T/C is 118.

Q: What about the IC50 [5] of the same molecule?
A: The IC50 was 520 nM.

Q: For `CCCCCC1(OC)CCC(CC(=O)NCCC)OO1` (centres undefined), which ED50 [1] is on record?
A: The ED50 was 9.3 mg/kg.

Q: And the IC50 [2]?
A: Its IC50 is 12000 nM.

Q: And the Selectivity index [3]?
A: Its Selectivity index is 39.

Q: And the T/C [4]?
A: Its T/C is 138.

Q: And the IC50 [5]?
A: Its IC50 is 310 nM.

Q: For `CCCCCC1(OC)CCC(CC(=O)NCC)OO1` (centres undefined), which ED50 [1] is on record?
A: Its ED50 is 11 mg/kg.

Q: What about the IC50 [2] of the same molecule?
A: Its IC50 is 14000 nM.

Q: And the Selectivity index [3]?
A: Its Selectivity index is 25.

Q: What about the T/C [4] of the same molecule?
A: Its T/C is 125.

Q: What about the IC50 [5] of the same molecule?
A: Its IC50 is 540 nM.

Q: For `CCCCCC1(OC)CCC(CC(=O)OC)OO1` (centres undefined), which ED50 [1] is on record?
A: Its ED50 is over 30 mg/kg.

Q: And the Selectivity index [3]?
A: The Selectivity index was 360.

Q: And the T/C [4]?
A: The T/C was 81.

Q: For `C[C@@H]1CC[C@H]2[C@@H](C)C(=O)O[C@@H]3O[C@@]4(C)CC[C@@H]1[C@]32OO4` [ARTEMISININ], which ED50 [1] is on record?
A: Its ED50 is 5 mg/kg.
